According to the M2OR odorant receptor database:

How the values were obtained:
Details in all cases: stereoisomer not certain
UniProt Q8VGC6 = biological target: T1, UniProt Q8VGC6
T1 sequence (whole entry): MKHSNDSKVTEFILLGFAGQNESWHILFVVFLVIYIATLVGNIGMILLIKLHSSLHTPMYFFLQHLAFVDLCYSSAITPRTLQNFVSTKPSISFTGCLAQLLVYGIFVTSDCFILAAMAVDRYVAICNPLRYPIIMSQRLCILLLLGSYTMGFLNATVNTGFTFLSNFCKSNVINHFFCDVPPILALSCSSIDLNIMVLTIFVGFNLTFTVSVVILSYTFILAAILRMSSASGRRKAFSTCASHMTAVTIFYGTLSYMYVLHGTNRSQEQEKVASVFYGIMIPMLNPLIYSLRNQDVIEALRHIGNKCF
Outline: (§1)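 Transient luciferase assays in mammalian cell lines were common, though methods varied by source. The values come from published papers and their supplementary material, with extra details from the original authors when needed. Responsive refers to a measured signal the original authors judged statistically different from baseline, and non-responsive (inactive) to the remainder.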

UniProt Q8VGD7 = biological target: T2, UniProt Q8VGD7
T2 sequence (whole entry): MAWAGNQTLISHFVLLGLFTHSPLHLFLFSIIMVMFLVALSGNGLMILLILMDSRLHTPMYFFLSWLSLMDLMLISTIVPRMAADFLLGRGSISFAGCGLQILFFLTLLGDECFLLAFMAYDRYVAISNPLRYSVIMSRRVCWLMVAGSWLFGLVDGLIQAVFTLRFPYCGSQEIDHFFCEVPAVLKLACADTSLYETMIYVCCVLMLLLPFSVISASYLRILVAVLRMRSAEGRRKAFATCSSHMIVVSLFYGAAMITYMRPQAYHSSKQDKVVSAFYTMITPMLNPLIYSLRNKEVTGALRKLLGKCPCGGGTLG
Outline: as §1

UniProt Q8VGH1 = biological target: T3, UniProt Q8VGH1
T3 sequence (whole entry): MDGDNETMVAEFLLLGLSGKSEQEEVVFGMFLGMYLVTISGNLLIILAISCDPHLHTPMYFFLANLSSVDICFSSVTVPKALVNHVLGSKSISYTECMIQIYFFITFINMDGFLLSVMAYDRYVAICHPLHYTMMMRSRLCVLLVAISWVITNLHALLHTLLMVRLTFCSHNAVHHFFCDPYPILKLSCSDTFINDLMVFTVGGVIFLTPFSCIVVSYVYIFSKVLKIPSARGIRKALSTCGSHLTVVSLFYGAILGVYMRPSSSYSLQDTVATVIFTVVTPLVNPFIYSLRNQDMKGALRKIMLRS
Outline: as §1

UniProt Q8VGJ1 = biological target: T4, UniProt Q8VGJ1
T4 sequence (whole entry): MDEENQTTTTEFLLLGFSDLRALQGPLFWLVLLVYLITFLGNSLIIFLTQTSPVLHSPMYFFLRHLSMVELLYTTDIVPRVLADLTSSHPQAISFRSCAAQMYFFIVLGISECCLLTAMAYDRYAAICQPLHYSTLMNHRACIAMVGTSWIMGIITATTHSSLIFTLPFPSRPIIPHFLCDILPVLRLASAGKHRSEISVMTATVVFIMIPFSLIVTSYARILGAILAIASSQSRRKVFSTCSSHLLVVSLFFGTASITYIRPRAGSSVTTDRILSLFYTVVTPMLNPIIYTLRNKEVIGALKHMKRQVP
Outline: as §1

UniProt Q8VGJ3 = biological target: T5, UniProt Q8VGJ3
T5 sequence (whole entry): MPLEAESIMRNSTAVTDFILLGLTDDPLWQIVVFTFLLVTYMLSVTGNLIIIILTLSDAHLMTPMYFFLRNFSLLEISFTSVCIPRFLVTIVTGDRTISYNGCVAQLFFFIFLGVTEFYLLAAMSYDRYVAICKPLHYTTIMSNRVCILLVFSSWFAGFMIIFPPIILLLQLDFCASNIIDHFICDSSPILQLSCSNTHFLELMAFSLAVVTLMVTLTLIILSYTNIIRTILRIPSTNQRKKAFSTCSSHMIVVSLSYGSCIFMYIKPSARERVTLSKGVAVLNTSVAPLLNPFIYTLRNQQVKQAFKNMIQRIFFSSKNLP
Outline: as §1

UniProt Q8VGJ5 = biological target: T6, UniProt Q8VGJ5
T6 sequence (whole entry): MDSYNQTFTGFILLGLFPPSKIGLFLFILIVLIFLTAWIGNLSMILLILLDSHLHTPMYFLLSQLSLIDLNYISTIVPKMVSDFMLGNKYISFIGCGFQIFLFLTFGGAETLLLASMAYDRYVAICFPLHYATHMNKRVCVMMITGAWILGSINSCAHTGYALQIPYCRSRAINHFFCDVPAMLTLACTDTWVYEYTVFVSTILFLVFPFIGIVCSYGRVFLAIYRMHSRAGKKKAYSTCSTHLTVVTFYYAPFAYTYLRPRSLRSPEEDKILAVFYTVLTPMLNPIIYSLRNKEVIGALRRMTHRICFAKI
Outline: as §1

UniProt Q8VGL0 = biological target: T7, UniProt Q8VGL0
T7 sequence (whole entry): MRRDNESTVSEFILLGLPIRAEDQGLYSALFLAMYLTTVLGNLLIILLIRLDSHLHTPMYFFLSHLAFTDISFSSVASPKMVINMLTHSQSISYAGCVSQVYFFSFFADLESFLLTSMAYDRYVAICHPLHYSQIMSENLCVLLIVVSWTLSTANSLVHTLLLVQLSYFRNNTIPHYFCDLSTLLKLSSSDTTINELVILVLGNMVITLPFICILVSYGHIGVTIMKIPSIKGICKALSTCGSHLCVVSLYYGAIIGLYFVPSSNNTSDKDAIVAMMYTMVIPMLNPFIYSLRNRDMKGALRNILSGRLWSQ
Outline: as §1

UniProt Q8VGL7 = biological target: T8, UniProt Q8VGL7
T8 sequence (whole entry): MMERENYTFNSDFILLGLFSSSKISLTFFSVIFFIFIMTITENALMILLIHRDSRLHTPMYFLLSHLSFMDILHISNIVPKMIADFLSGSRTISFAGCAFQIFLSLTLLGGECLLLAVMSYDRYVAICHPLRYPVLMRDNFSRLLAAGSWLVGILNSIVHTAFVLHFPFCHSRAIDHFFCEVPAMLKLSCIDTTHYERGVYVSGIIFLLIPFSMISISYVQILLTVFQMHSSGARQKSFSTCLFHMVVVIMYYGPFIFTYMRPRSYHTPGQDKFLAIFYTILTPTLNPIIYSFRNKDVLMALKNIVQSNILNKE
Outline: as §1

UniProt Q8VGM2 = biological target: T9, UniProt Q8VGM2
T9 sequence (whole entry): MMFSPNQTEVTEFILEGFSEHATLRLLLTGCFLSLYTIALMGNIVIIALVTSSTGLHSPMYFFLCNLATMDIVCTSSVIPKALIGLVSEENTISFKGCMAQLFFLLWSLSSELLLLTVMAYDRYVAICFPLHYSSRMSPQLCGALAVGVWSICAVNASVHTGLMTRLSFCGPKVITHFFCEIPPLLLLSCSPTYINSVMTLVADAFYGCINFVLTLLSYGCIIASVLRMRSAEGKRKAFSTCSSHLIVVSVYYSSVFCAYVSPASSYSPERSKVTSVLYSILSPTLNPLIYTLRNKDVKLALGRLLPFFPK
Outline: as §1

UniProt Q8VGP6 = biological target: T10, UniProt Q8VGP6
T10 sequence (whole entry): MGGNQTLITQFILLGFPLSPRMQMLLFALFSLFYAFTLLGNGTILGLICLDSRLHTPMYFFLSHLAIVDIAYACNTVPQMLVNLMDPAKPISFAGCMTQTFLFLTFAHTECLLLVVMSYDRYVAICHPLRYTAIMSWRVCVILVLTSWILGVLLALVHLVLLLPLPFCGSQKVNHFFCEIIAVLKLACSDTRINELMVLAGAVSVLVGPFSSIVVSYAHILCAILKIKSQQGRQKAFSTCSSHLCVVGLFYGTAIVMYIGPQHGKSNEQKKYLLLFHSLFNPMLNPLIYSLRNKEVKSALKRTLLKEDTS
Outline: as §1

UniProt Q8VGQ3 = biological target: T11, UniProt Q8VGQ3
T11 sequence (whole entry): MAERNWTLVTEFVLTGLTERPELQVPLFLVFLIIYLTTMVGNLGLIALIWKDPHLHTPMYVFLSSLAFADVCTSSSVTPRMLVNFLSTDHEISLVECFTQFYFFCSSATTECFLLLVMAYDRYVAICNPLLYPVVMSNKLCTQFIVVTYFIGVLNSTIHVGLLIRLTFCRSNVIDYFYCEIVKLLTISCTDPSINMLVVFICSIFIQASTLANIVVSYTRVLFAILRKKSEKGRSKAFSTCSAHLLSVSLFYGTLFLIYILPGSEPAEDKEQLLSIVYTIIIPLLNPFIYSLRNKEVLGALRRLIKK
Outline: as §1

UniProt Q8VGT4 = biological target: T12, UniProt Q8VGT4
T12 sequence (whole entry): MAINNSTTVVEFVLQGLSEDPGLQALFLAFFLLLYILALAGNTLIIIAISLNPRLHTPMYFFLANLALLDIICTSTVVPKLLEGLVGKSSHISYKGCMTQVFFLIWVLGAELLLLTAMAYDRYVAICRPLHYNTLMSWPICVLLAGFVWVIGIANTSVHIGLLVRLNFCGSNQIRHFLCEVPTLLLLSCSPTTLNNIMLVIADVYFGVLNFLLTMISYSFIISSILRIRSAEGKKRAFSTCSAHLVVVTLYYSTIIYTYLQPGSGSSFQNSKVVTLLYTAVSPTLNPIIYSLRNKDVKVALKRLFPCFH
Outline: as §1

UniProt Q8VGU3 = biological target: T13, UniProt Q8VGU3
T13 sequence (whole entry): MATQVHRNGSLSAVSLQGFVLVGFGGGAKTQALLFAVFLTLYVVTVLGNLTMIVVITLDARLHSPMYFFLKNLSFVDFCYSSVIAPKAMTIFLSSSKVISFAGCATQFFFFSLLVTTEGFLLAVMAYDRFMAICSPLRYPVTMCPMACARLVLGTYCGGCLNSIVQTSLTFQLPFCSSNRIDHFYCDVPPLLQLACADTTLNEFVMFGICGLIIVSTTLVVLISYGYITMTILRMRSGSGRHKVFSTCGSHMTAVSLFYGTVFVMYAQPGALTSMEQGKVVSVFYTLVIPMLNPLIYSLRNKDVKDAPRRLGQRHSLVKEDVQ
Outline: as §1

UniProt Q8VGV1 = biological target: T14, UniProt Q8VGV1
T14 sequence (whole entry): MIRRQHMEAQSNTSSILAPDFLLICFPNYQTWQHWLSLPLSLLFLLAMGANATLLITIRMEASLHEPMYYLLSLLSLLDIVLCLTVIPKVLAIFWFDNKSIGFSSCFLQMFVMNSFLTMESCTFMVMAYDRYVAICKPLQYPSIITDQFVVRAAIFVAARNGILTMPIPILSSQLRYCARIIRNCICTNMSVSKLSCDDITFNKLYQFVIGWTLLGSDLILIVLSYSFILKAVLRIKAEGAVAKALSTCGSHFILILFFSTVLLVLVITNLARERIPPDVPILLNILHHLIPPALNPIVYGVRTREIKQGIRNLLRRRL
Outline: as §1

UniProt Q8VGV7 = biological target: T15, UniProt Q8VGV7
T15 sequence (whole entry): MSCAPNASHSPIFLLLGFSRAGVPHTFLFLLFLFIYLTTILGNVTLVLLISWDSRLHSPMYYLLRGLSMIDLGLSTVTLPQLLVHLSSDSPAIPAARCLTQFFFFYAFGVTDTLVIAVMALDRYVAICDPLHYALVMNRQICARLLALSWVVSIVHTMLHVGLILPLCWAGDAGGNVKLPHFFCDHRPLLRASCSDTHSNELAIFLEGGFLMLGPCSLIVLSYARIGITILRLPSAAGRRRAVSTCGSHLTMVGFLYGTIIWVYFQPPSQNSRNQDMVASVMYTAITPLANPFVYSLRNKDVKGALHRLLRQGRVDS
Outline: as §1

UniProt Q8VGX3 = biological target: T16, UniProt Q8VGX3
T16 sequence (whole entry): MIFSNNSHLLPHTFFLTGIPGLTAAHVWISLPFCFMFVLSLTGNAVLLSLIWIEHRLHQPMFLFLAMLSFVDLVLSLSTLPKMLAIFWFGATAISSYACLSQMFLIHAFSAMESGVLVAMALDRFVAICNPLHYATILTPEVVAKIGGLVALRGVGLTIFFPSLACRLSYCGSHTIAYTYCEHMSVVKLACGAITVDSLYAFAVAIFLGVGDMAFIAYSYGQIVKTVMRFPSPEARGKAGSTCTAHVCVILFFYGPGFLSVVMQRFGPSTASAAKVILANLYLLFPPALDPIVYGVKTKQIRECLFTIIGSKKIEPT
Outline: as §1

UniProt Q8VGX5 = biological target: T17, UniProt Q8VGX5
T17 sequence (whole entry): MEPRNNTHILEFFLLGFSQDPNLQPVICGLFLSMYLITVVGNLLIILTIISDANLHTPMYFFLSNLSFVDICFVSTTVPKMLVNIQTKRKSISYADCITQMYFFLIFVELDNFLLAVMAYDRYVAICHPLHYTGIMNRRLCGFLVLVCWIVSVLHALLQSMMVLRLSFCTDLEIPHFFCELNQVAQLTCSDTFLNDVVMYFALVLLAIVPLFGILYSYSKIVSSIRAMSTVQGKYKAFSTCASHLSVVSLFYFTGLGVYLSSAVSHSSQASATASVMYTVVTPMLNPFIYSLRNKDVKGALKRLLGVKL
Outline: as §1
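Note: active if original authors judged signal statistically different from baseline.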

SMILES | odorant receptor agonist call (UniProt Q8VGC6) | odorant receptor agonist call (UniProt Q8VGD7) | odorant receptor agonist call (UniProt Q8VGH1) | odorant receptor agonist call (UniProt Q8VGJ1) | odorant receptor agonist call (UniProt Q8VGJ3) | odorant receptor agonist call (UniProt Q8VGJ5) | odorant receptor agonist call (UniProt Q8VGL0) | odorant receptor agonist call (UniProt Q8VGL7) | odorant receptor agonist call (UniProt Q8VGM2) | odorant receptor agonist call (UniProt Q8VGP6) | odorant receptor agonist call (UniProt Q8VGQ3) | odorant receptor agonist call (UniProt Q8VGT4) | odorant receptor agonist call (UniProt Q8VGU3) | odorant receptor agonist call (UniProt Q8VGV1) | odorant receptor agonist call (UniProt Q8VGV7) | odorant receptor agonist call (UniProt Q8VGX3) | odorant receptor agonist call (UniProt Q8VGX5)
CCCCCCCCCCO | active | inactive | inactive | inactive | inactive | inactive | inactive | inactive | inactive | active | inactive | inactive | inactive | inactive | inactive | inactive | inactive
CC=C(C)C=O | inactive |  |  |  | inactive |  | inactive |  |  |  |  |  | inactive |  | inactive | inactive | inactive
CCCCCCCC(C)=O | active | inactive | inactive | inactive | inactive | inactive | inactive | inactive | inactive | inactive | inactive | inactive | inactive | inactive | inactive | inactive | inactive
CCCCCC(=O)CC | active | inactive | inactive | inactive | inactive | active | inactive | inactive | inactive | inactive | inactive | inactive | inactive | inactive | inactive | inactive | inactive
CCCCCCCCS | active | inactive | inactive | inactive | inactive | inactive | inactive | inactive | inactive | inactive | inactive | inactive | inactive | inactive | inactive | inactive | inactive
